Results reported in ChEMBL document CHEMBL1143397 (J Med Chem, 2009).
The source made the active and inactive calls. The rule behind the calls is not given here.

biological target: T1, Melatonin receptor type 1B (Homo sapiens) (UniProt P49286); test: Antagonist activity at human MT2 receptor expressed in CHO cells assessed as inhibition of forskolin-stimulated cAMP formation; type: functional, cell-based; details: not given
T1 sequence (whole entry): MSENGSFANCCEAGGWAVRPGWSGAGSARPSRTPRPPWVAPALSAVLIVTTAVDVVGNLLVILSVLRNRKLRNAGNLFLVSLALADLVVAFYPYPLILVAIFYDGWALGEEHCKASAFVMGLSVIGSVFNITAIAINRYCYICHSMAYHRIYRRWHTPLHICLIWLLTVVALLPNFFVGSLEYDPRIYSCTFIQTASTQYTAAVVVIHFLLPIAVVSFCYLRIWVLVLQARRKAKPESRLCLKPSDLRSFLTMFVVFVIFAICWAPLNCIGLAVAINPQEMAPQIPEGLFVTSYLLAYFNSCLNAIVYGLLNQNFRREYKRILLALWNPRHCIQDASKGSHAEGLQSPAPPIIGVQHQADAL
Method in brief: (§1)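 In stable human MT1- or MT2-CHO cells replated in 24-well plates, cells were given 20 min at 37 °C in serum-free medium with 30 µM rolipram and 100 µM forskolin, plus a test compound concentration series within 10-14 to 10^-4 M. Rolipram alone gave basal and rolipram plus forskolin gave maximal accumulation. cAMP was read by EIA kit.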

| Activity | Structure (SMILES) |
| --- | --- |
| Active | COc1ccc2[nH]c(CN3CCc4ccccc43)c(CCNC(C)=O)c2c1 |

biological target: T2, Melatonin receptor type 1A (Homo sapiens, UniProt P48039); test: Antagonist activity at human MT1 receptor expressed in CHO cells assessed as inhibition of forskolin-stimulated cAMP formation; type: functional, cell-based; details: not given; method in brief: as §1
T2 sequence (P48039 whole entry): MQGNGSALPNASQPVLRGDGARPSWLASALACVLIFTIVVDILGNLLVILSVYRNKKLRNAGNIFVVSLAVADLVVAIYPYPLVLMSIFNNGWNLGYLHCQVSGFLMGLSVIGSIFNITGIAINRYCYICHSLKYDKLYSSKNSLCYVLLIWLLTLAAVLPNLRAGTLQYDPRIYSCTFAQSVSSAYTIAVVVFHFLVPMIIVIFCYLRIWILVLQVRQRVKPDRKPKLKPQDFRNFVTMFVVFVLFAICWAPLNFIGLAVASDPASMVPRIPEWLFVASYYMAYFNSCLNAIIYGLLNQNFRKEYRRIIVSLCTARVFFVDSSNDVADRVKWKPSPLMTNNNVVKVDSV

| Activity | Structure (SMILES) |
| --- | --- |
| Active | COc1ccc2[nH]c(CN3CCc4ccccc43)c(CCNC(C)=O)c2c1 |
| Active | COc1ccc2[nH]c(CN3CCc4ccccc43)c(CCNC(=O)C3CCC3)c2c1 |

species on record: Homo sapiens; test: Selectivity ratio of Ki for human MT1 receptor to Ki for human MT2 receptor; details: not given
Method in brief: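 Whole-cell competition binding used lifted human MT1- or MT2-CHO cells with 80-100 pM 2-[125I]iodomelatonin and test compound (1 pM to 1 µM), 1 h at 25 °C, stopped with cold 50 mM Tris-HCl pH 7.4. Ki came from IC50 by Cheng-Prusoff, mean of three determinations. The ratio is Ki MT1 / Ki MT2.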

| Ratio Ki | Structure (SMILES) |
| --- | --- |
| 91 | COc1ccc2[nH]c(CN3CCc4ccccc43)c(CCNC(C)=O)c2c1 |
| 5 | CCCC(=O)NCCc1c(CN2c3ccccc3CC2C)[nH]c2ccc(OC)cc12 (stereo not drawn) |
| 11 | COc1ccc2[nH]c(CN3c4ccccc4CC3C)c(CCNC(C)=O)c2c1 (stereo not drawn) |

biological target: T2, Melatonin receptor type 1A; test: Activity at high-affinity binding site of human MT1 receptor expressed in CHO cells assessed as decrease in potency of melatonin to inhibit forskolin-induced cAMP accumulation at 10 to 100 nM; details: not given

| Activity | Structure (SMILES) |
| --- | --- |
| Active | COc1ccc2[nH]c(CN3CCc4ccccc43)c(CCNC(C)=O)c2c1 |

biological target: T1, Melatonin receptor type 1B (Homo sapiens); test: Activity at human MT2 receptor expressed in CHO cells assessed as inhibition of forskolin-stimulated cAMP formation at >10 nM; type: functional, cell-based; details: not given; method in brief: as §1

| Activity | Structure (SMILES) |
| --- | --- |
| Active | COc1ccc2[nH]c(CN3CCc4ccccc43)c(CCNC(=O)C3CCC3)c2c1 |

biological target: T3, Melatonin receptor type 1B (Homo sapiens, UniProt P49286); test: Displacement of 2-[125I]iodomelatonin from human MT2 receptor expressed in CHO cells; type: cell-based; details: read-out: Ki
T3 sequence (P49286 whole entry): T1 sequence (whole entry)

| Structure (SMILES) | Ki |
| --- | --- |
| COc1ccc2c(c1)[C@@H](CCNC(=O)C1CCC1)C[C@@H](c1ccccc1)C2 | 0.9 nM |
| CCC(=O)NC1Cc2ccccc2C(c2ccccc2)C1 (stereo not drawn) | 0.46 nM |
| CCC(=O)NCCc1c(CN2CCc3ccccc32)[nH]c2ccc(OC)cc12 | 14.5 nM |
| CCCC(=O)NCCc1c(CN2c3ccccc3CC2C)[nH]c2ccc(OC)cc12 (stereo not drawn) | 8 nM |
| COc1ccc2[nH]c(CN3CCc4ccc([N+](=O)[O-])cc43)c(CCNC(C)=O)c2c1 | 26.5 nM |
| COc1ccc2c(c1)CCN2Cc1[nH]c2ccc(OC)cc2c1CCNC(C)=O | 7.1 nM |
| COc1cccc(/C(=C/CNC(C)=O)c2ccccc2)c1 | 2.5 nM |
| COc1ccc2[nH]c(CN3c4ccccc4CC3C)c(CCNC(C)=O)c2c1 (stereo not drawn) | 14 nM |
| COc1cccc(C(CCNC(C)=O)c2ccc3ccccc3c2)c1 (stereo not drawn) | 0.11 nM |
| CCC(=O)NCC1Cc2ccccc2Cc2ccc(OC)cc21 (stereo not drawn) | 0.16 nM |
| COc1ccc2[nH]c(CN3CCc4ccc(N)cc43)c(CCNC(C)=O)c2c1 | 118 nM |
| COc1ccc2[nH]c(CN3CCc4cc(Br)ccc43)c(CCNC(C)=O)c2c1 | 30 nM |
| COc1cccc(Cc2oc3ccc(OC)cc3c2CCNC(C)=O)c1 | 0.25 nM |

Other lines, results leading:

| Ki | Structure (SMILES) |
| --- | --- |
| 1.1 nM | COc1ccc2[nH]c(CN3CCc4ccccc43)c(CCNC(C)=O)c2c1 |
| 9 nM | CCC(=O)NCc1cc2c(OC)cccc2n1Cc1ccc(Cl)cc1 |
| 15 nM | COc1ccc2[nH]c(CN3CCc4cc(C)ccc43)c(CCNC(C)=O)c2c1 |
| 25 nM | COc1ccc2[nH]c(CN3CCCC3)c(CCNC(C)=O)c2c1 |
| 148 nM | COc1ccc2[nH]c(CN3CCc4ccccc43)c(CCNC(=O)C3CCC3)c2c1 |

same assay, conditions: read-out: pKi (converted)

| Ki | Structure (SMILES) |
| --- | --- |
| 1.17 nM | COc1ccc2[nH]c(CN3CCc4ccccc43)c(CCNC(C)=O)c2c1 |
| 0.001 nM | COc1ccc2[nH]c(CN3CCc4ccccc43)c(CCNC(=O)C3CCC3)c2c1 |
| 60.3 nM | COc1ccc2c(c1)c(CCNC(C)=O)c1n2CC2Cc3ccccc3N2C1 (stereo not drawn) |

biological target: T1, Melatonin receptor type 1B (Homo sapiens); test: Activity at human MT2 receptor expressed in CHO cells assessed as increase in potency of melatonin to inhibit forskolin-induced cAMP accumulation at 100 nM; type: functional, cell-based; details: not given

| Activity | Structure (SMILES) |
| --- | --- |
| Active | COc1ccc2[nH]c(CN3CCc4ccccc43)c(CCNC(C)=O)c2c1 |

biological target: T2, Melatonin receptor type 1A; test: Displacement of 2-[125I]iodomelatonin from human MT1 receptor expressed in CHO cells; type: cell-based; details: read-out: Ki

| Structure (SMILES) | Ki |
| --- | --- |
| COc1ccc2c(c1)[C@@H](CCNC(=O)C1CCC1)C[C@@H](c1ccccc1)C2 | 797 nM |
| CCC(=O)NC1Cc2ccccc2C(c2ccccc2)C1 (stereo not drawn) | 59 nM |
| CCC(=O)NCCc1c(CN2CCc3ccccc32)[nH]c2ccc(OC)cc12 | 38 nM |
| CCCC(=O)NCCc1c(CN2c3ccccc3CC2C)[nH]c2ccc(OC)cc12 (stereo not drawn) | 41 nM |
| COc1ccc2[nH]c(CN3CCc4ccc([N+](=O)[O-])cc43)c(CCNC(C)=O)c2c1 | 302 nM |
| COc1ccc2c(c1)CCN2Cc1[nH]c2ccc(OC)cc2c1CCNC(C)=O | 5.8 nM |
| COc1cccc(/C(=C/CNC(C)=O)c2ccccc2)c1 | 230 nM |
| COc1ccc2[nH]c(CN3c4ccccc4CC3C)c(CCNC(C)=O)c2c1 (stereo not drawn) | 148 nM |
| COc1cccc(C(CCNC(C)=O)c2ccc3ccccc3c2)c1 (stereo not drawn) | 132 nM |
| CCC(=O)NCC1Cc2ccccc2Cc2ccc(OC)cc21 (stereo not drawn) | 1.4 nM |
| COc1ccc2[nH]c(CN3CCc4ccc(N)cc43)c(CCNC(C)=O)c2c1 | 108 nM |
| COc1ccc2[nH]c(CN3CCc4cc(Br)ccc43)c(CCNC(C)=O)c2c1 | 85 nM |
| COc1cccc(Cc2oc3ccc(OC)cc3c2CCNC(C)=O)c1 | 27 nM |

Further lines, results first:

| Ki | Structure (SMILES) |
| --- | --- |
| 101 nM | COc1ccc2[nH]c(CN3CCc4ccccc43)c(CCNC(C)=O)c2c1 |
| 41 nM | COc1ccc2[nH]c(CN3CCc4cc(C)ccc43)c(CCNC(C)=O)c2c1 |
| 121 nM | COc1ccc2[nH]c(CN3CCCC3)c(CCNC(C)=O)c2c1 |
| 1400 nM | COc1ccc2[nH]c(CN3CCc4ccccc43)c(CCNC(=O)C3CCC3)c2c1 |

same assay, conditions: read-out: pKi (converted)

| Structure (SMILES) | Ki |
| --- | --- |
| COc1ccc2c(c1)CC1Cn3c(c(CCNC(C)=O)c4cc(OC)ccc43)CN21 (stereo not drawn) | 1780 nM |
| COc1ccc2[nH]c(CN3CCc4ccc([N+](=O)[O-])cc43)c(CCNC(C)=O)c2c1 | 309 nM |

Further lines, results first:

| Ki | Structure (SMILES) |
| --- | --- |
| 115 nM | COc1ccc2[nH]c(CN3CCc4ccccc43)c(CCNC(C)=O)c2c1 |
| 302 nM | COc1ccc2c(c1)c(CCNC(C)=O)c1n2CC2Cc3ccccc3N2C1 (stereo not drawn) |

biological target: T2, Melatonin receptor type 1A; test: Activity at low-affinity binding site of human MT1 receptor expressed in CHO cells assessed as increase in potency of melatonin to inhibit forskolin-induced cAMP accumulation at 10 to 100 nM; type: functional, cell-based; details: not given

| Activity | Structure (SMILES) |
| --- | --- |
| Active | COc1ccc2[nH]c(CN3CCc4ccccc43)c(CCNC(C)=O)c2c1 |

biological target: T1, Melatonin receptor type 1B (Homo sapiens); test: Activity at human MT2 receptor expressed in CHO cells assessed as increase in potency of melatonin to inhibit forskolin-induced cAMP accumulation at 10 nM; type: functional, cell-based; details: not given

| Activity | Structure (SMILES) |
| --- | --- |
| Active | COc1ccc2[nH]c(CN3CCc4ccccc43)c(CCNC(C)=O)c2c1 |
